Active and inactive are the calls of the source. The rule behind the calls is not given here.
Tests used:
THP-1 [1] = test: Effect on Cu/Zn SOD mRNA expression in human THP1 cells at 1 mM after 24 hrs by RT-PCR method; assay type: functional, cell-based
Method in brief: (§1)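 THP-1 cells (RPMI 1640, 10% heat-inactivated FCS, 37 °C, 5% CO2) were seeded at 2.0 × 10^6 cells/dish and treated for 24 h. Cells were washed with cold PBS and lysed in TRIzol, then analysed by real-time RT-PCR normalized to 18S rRNA. Values are mean ± SD of three independent experiments, with ANOVA and Bonferroni tests.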

THP-1 [2] = test: Upregulation of Mn SOD mRNA expression in human THP1 cells at 1 mM after 24 hrs by RT-PCR method; assay type: functional, cell-based; method in brief: as §1
Homo sapiens [3] = organism: Homo sapiens; test: Upregulation of HDAC1 inhibition/ERK signalling activation-mediated extracellular SOD protein expression in human THP1 cells at 1 mM after 24 hrs by ELISA; assay type: cell-based
Method in brief: (§2)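 EC-SOD protein content was measured by ELISA in THP-1 cells after 24 h treatment, with cells collected in PBS. Cells were cultured in RPMI 1640 with 10% heat-inactivated FCS at 37 °C and 5% CO2. Values are mean ± SD of three independent experiments, compared against untreated cells.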

Homo sapiens [4] = organism: Homo sapiens; test: Upregulation of HDAC1 inhibition/ERK signalling activation-mediated extracellular SOD mRNA expression in human THP1 cells at 1 mM after 24 hrs by RT-PCR method; assay type: cell-based; method in brief: as §1
[5] = target: Histone deacetylase 1 (Homo sapiens) (UniProt Q13547); test: Inhibition of HDAC1 in human THP1 cells assessed as increase in histone H4 acetylation level at 1 mM after 12 hrs by Western blot analysis relative to control; assay type: cell-based
Method in brief: (§3)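 After 12 h treatment, THP-1 whole-cell extracts (20 μg protein) were run on 12% SDS-PAGE and transferred to PVDF. Membranes were blocked with 1% BSA in PBS and probed with anti-acetyl histone H3 or H4 primary antibodies (1:1000), then a biotin-conjugated secondary antibody (1:1000). Histone loading was checked by Coomassie staining.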

[6] = target: Histone deacetylase 1 (Homo sapiens) (UniProt Q13547); test: Inhibition of HDAC1 in human THP1 cells assessed as increase in histone H3 acetylation level at 1 mM after 12 hrs by Western blot analysis relative to control; assay type: cell-based; method in brief: as §3
[7] = target: Histone deacetylase 1 (Homo sapiens) (UniProt Q13547); test: Upregulation of HDAC1 inhibition-mediated histone H4 acetylation-induced extracellular SOD expression in human THP1 cells at 1 mM after 12 hrs by chromatin immunoprecipitation method; assay type: cell-based
Method in brief: (§4)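 THP-1 cells (5 × 10^6) treated 12 h, at 1 mM or 100 μM per line. Cross-linked with formaldehyde 5 min at room temperature and chromatin sonicated to 150–800 bp. Immunoprecipitated overnight on protein G beads and washed in RIPA I/II and TE. Eluted with RNase A and proteinase K. EC-SOD promoter binding expressed as % of input.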

[8] = target: Histone deacetylase 1 (Homo sapiens) (UniProt Q13547); test: Upregulation of HDAC1 inhibition-mediated histone H3 acetylation-induced extracellular SOD expression in human THP1 cells at 1 mM after 12 hrs by chromatin immunoprecipitation method; assay type: cell-based; method in brief: as §4
THP-1 [9] = test: Effect on HDAC1 mRNA expression in human THP1 cells at 1 mM after 24 hrs by RT-PCR method; assay type: functional, cell-based
Method in brief: (§5)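 THP-1 cells in RPMI 1640 with 10% heat-inactivated FCS, 37 °C, 5% CO2. Seeded 2.0 × 10^6 cells per 3.5 cm dish and treated 24 h, at 1 mM for the 1 mM lines and 100 μM for the 100 μM lines. RNA extracted in TRIzol, then real-time RT-PCR normalized to 18S rRNA. Means ± SD of three independent experiments; ANOVA with Bonferroni post hoc.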

THP-1 [10] = test: Effect on HDAC2 mRNA expression in human THP1 cells at 1 mM after 24 hrs by RT-PCR method; assay type: functional, cell-based; method in brief: as §5
THP-1 [11] = test: Effect on HDAC3 mRNA expression in human THP1 cells at 1 mM after 24 hrs by RT-PCR method; assay type: functional, cell-based; method in brief: as §5
THP-1 [12] = test: Effect on HDAC8 mRNA expression in human THP1 cells at 1 mM after 24 hrs by RT-PCR method; assay type: functional, cell-based; method in brief: as §5
THP-1 [13] = test: Effect on HDAC4 mRNA expression in human THP1 cells at 1 mM after 24 hrs by RT-PCR method; assay type: functional, cell-based; method in brief: as §5
THP-1 [14] = test: Effect on HDAC5 mRNA expression in human THP1 cells at 1 mM after 24 hrs by RT-PCR method; assay type: functional, cell-based; method in brief: as §5
THP-1 [15] = test: Effect on HDAC6 mRNA expression in human THP1 cells at 1 mM after 24 hrs by RT-PCR method; assay type: functional, cell-based; method in brief: as §5
THP-1 [16] = test: Effect on HDAC7 mRNA expression in human THP1 cells at 1 mM after 24 hrs by RT-PCR method; assay type: functional, cell-based; method in brief: as §5
THP-1 [17] = test: Effect on HDAC9 mRNA expression in human THP1 cells at 1 mM after 24 hrs by RT-PCR method; assay type: functional, cell-based; method in brief: as §5
THP-1 [18] = test: Effect on HDAC10 mRNA expression in human THP1 cells at 1 mM after 24 hrs by RT-PCR method; assay type: functional, cell-based; method in brief: as §5
[19] = target: Histone deacetylase (Homo sapiens) (UniProt Q13547+O15379+Q9UBN7+Q92769+Q9UQL6+Q8WUI4+Q9BY41+Q96DB2+P56524+Q9UKV0+Q969S8); test: Inhibition of HDAC activity in human THP1 cells at 1 mM preincubated for 1 hr followed by substrate addition measured after 2 hrs by fluorescence assay relative to control; assay type: cell-based
Method in brief: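 This is a cell-based HDAC assay. THP-1 cells at 5.0 × 10^4 cells/well were treated for 1 h, then HDAC substrate was added for 2 h at 37 °C. Lysis/developer solution followed for 15 min at 37 °C. Fluorescence was read at ex 365 nm / em 410–460 nm and compared with untreated cells; mean ± SD, n = 3 independent experiments.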

[20] = target: Histone deacetylase 1 (Homo sapiens) (UniProt Q13547); test: Inhibition of recombinant HDAC1 catalytic domain (unknown origin) using HDAC substrate at 1 mM preincubated for 1 hr followed by substrate addition measured after 30 mins by fluorescence assay relative to control
Method in brief: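 Recombinant HDAC1 was mixed with compound in assay buffer, and the reaction was started with HDAC substrate for 30 min at 37 °C in the dark. Developer was then added for 15 min at room temperature. Fluorescence was read at ex 365 nm / em 410–460 nm and compared with untreated control; mean ± SD of three independent experiments.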

Homo sapiens [21] = organism: Homo sapiens; test: Upregulation of HDAC1 inhibition/ERK signalling activation-mediated extracellular SOD protein expression in human THP1 cells at 1 uM after 24 hrs by ELISA; assay type: cell-based; method in brief: as §2
Homo sapiens [22] = organism: Homo sapiens; test: Upregulation of HDAC1 inhibition/ERK signalling activation-mediated extracellular SOD mRNA expression in human THP1 cells at 1 uM after 24 hrs by RT-PCR method; assay type: cell-based; method in brief: as §1

Chain of Histone deacetylase 1 (Homo sapiens) (Q13547 whole entry, the tested form may be a part): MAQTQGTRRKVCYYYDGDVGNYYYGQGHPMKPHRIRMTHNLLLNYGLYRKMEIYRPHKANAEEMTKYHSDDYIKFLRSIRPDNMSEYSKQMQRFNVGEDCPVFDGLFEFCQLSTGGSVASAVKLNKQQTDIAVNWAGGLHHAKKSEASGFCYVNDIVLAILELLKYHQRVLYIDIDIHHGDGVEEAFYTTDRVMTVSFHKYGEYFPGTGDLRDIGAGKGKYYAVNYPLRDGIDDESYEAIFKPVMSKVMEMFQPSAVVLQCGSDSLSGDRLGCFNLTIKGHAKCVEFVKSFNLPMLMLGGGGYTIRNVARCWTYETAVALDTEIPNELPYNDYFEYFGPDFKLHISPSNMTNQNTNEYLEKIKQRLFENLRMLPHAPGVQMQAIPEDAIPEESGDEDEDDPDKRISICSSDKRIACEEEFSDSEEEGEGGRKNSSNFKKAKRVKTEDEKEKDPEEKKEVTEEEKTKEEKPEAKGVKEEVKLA

Row | fold change (FC) [5] | fold change (FC) [6] | inhibition [19] | inhibition [20] [%] | Structure (SMILES) | Activity (THP-1 [1]) | Activity (THP-1 [2]) | Activity (Homo sapiens [3]) | Activity (Homo sapiens [4]) | further results
1 | 2.24 | 1.24 | 20% | 50 | O=C(O)CCCCCCCCC(=O)O | inactive | Active | Active | Active | Activity [7]: Active; Activity [8]: inactive; Activity (THP-1 [9]): inactive; Activity (THP-1 [10]): inactive; Activity (THP-1 [11]): inactive; Activity (THP-1 [12]): inactive; Activity (THP-1 [13]): inactive; Activity (THP-1 [14]): inactive; Activity (THP-1 [15]): inactive; Activity (THP-1 [16]): inactive; Activity (THP-1 [17]): inactive; Activity (THP-1 [18]): inactive
2 | 2.47 | 1.29 | Active | 50 | O=C(O)/C=C\CCCCCCCO | inactive | Active | Active | Active | –
3 | – | – | – | – | CC(/C=C/C(=O)NO)=C\[C@@H](C)C(=O)c1ccc(N(C)C)cc1 | – | – | – | – | Activity (Homo sapiens [21]): Active; Activity (Homo sapiens [22]): Active

Source: ChEMBL document CHEMBL4477194, “Royal Jelly Constituents Increase the Expression of Extracellular Superoxide Dismutase through Histone Acetylation in Monocytic THP-1 Cells” (J Nat Prod, 2016)
